Test results: publication PMC8273112 (ACS Infectious Diseases, 2021)
pIC50: −log10 of the molar value. Counter-ions that a name gives are not always drawn. Like-named read-outs stand apart in the source and are kept apart here. One block for each molecule: values may come before it.

How the values were obtained:
[1] = tested on: Plasmodium falciparum strain D6; test: SYBR Green growth inhibition assay, P. falciparum D6; format: cell-based; settings: Plasmodium falciparum, D6, 72 h, read-out: IC50 D6
[2] = tested on: Plasmodium falciparum strain Dd2; test: SYBR Green growth inhibition assay, P. falciparum Dd2; format: cell-based; settings: Plasmodium falciparum
[3] = tested on: P. falciparum strain Tm90–C2B; test: SYBR Green growth inhibition assay, P. falciparum Tm90-C2B; format: cell-based, Plasmodium falciparum; settings: Plasmodium falciparum, TM90, 72 h, read-out: IC50 Tm90–C2B
How it was run: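 Human erythrocytes (≤28 days old), 2% hematocrit, asynchronous culture at 0.2% initial parasitemia, in RPMI-1640 with HEPES, hypoxanthine, glucose, glutamine and Albumax II. 2-fold serial dilution starting at 20 μM, quadruplicate. Incubated 72 h at 37 °C under 5% O2/5% CO2/90% N2. SYBR Green I dye-detergent added for at least 1 h in the dark; fluorescence read at 497/520 nm, normalized to untreated wells, plotted against log concentration.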

[4] = tested on: P. falciparum A6 (SB1-A6); test: SYBR Green growth inhibition assay, P. falciparum A6; format: cell-based, Plasmodium falciparum; settings: Plasmodium falciparum, 72 h, read-out: IC50 A6
How it was run: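 Asynchronous parasites grown in human erythrocytes in RPMI-1640 with HEPES, hypoxanthine and Albumax II under 5% O2/5% CO2/90% N2 at 37 °C. Test compound in 2-fold serial dilution from 20 μM, run in quadruplicate, at 2% hematocrit and 0.2% starting parasitemia for 72 h. SYBR Green I lysis dye added for ≥1 h in the dark. Fluorescence read at 497/520 nm, normalized to untreated wells and plotted against log concentration.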

[5] = Murine microsomal stability; format: in vitro ADME; settings: mouse, pooled murine liver microsomes; for half-life at 1 μM: pH 7.4, murine microsomal stability, t1/2, 1 μM, 0.5 mg/mL protein, 37 °C, 1 h, NADPH; for CLint scaled at 1 μM: pH 7.4
Plasmodium yoelii = test: Modified 4-day Peters test, murine malaria; format: in vivo, Plasmodium yoelii in mice
[6] = oral gavage days 1–4, parasitemia day 5, mice

Compound: N=C(N/N=C/c1cccc(Cl)c1)N/N=C/c1cccc(Cl)c1 [Compound 6, 2,2′-Bis[(3-chlorophenyl)methylene]carbonimidic Dihydrazide Hydrochloride]
pIC50 [1]: 6.69 | pIC50 ([2]; DD2, 72 h, read-out: IC50 Dd2): 6.25 | pIC50 [3]: 6.18 | pIC50 [4]: 6.63

Compound: N=C(N/N=C/c1ccccc1OC(F)(F)F)N/N=C/c1ccccc1OC(F)(F)F [Compound 14, 2,2′-Bis[(2-trifluoromethoxyphenyl)methylene]carbonimidic Dihydrazide Hydrochloride]
pIC50 [1]: 5.97 | pIC50 ([2]; DD2, 72 h, read-out: IC50 Dd2): 5.63 | pIC50 [3]: < 5.30 | pIC50 [4]: 6.41

half-life at 1 μM [5]: 0.241 h
Compound: O=C(c1ccc(F)cc1)C1CCN(CCn2c(=O)[nH]c3ccccc3c2=O)CC1 [ketanserin, reference compound]

Compound: CN(C)c1ccc(/C=N/NC(=N)N/N=C/c2ccc(N(C)C)cc2)cc1 [Compound 28, 2,2′-Bis[(4-dimethylaminophenyl)methylene]carbonimidic Dihydrazide Hydrochloride]
pIC50 [1]: 6.93 | pIC50 ([2]; DD2, 72 h, read-out: IC50 Dd2): 6.58 | pIC50 [3]: 6.67 | pIC50 [4]: 6.91

Compound: N=C(N/N=C/c1ccc(Br)cc1)N/N=C/c1ccc(Br)cc1 [Compound 9, 2,2′-Bis[(4-bromophenyl)methylene]carbonimidic Dihydrazide Hydrochloride]
pIC50 [1]: 6.56 | pIC50 ([2]; DD2, 72 h, read-out: IC50 Dd2): 6.06 | pIC50 [3]: 6.05 | pIC50 [4]: 6.57

Compound: N=C(N/N=C/c1ccccc1)N/N=C/c1ccccc1 [Compound 24, 2,2′-Bis(phenylmethylene)carbonimidic Dihydrazide Hydrochloride]
pIC50 [1]: 6.15 | pIC50 ([2]; DD2, 72 h, read-out: IC50 Dd2): 5.37 | pIC50 [3]: < 5.30 | pIC50 [4]: 6.24

Compound: N=C(N/N=C/c1ccc(C(F)(F)F)cc1)N/N=C/c1ccc(C(F)(F)F)cc1 [Compound 12, 2,2′-Bis[(4-trifluoromethylphenyl)methylene]carbonimidic Dihydrazide Hydrochloride]
pIC50 [1]: 6.21 | pIC50 ([2]; DD2, 72 h, read-out: IC50 Dd2): 5.81 | pIC50 [3]: 5.56 | pIC50 [4]: 6.25

Compound: Cc1ccc(/C=N/NC(=N)N/N=C/c2ccc(C)cc2)cc1 [Compound 10, 2,2′-Bis[(4-methylphenyl)methylene]carbonimidic Dihydrazide Hydrochloride]
pIC50 [1]: 6.04 | pIC50 ([2]; DD2, 72 h, read-out: IC50 Dd2): 5.61 | pIC50 [3]: 5.60 | pIC50 [4]: < 5.30

Compound: N=C(N/N=C/c1ccc(F)cc1)N/N=C/c1ccc(F)cc1 [Compound 4, 2,2′-Bis[(4-fluorophenyl)methylene]carbonimidic Dihydrazide Hydrochloride]
pIC50 [1]: 5.99 | pIC50 ([2]; DD2, 72 h, read-out: IC50 Dd2): 5.42 | pIC50 [3]: 5.31 | pIC50 [4]: 6.43

Compound: N=C(N/N=C/c1ccccc1Br)N/N=C/c1ccccc1Br [Compound 7, 2,2′-Bis[(2-bromophenyl)methylene]carbonimidic Dihydrazide Hydrochloride]
pIC50 [1]: 6.55 | pIC50 ([2]; DD2, 72 h, read-out: IC50 Dd2): 6.15 | pIC50 [3]: 6.01 | pIC50 [4]: 6.06

Compound: N=C(N/N=C/c1ccc(N2CCOCC2)cc1)N/N=C/c1ccc(N2CCOCC2)cc1 [Compound 33, 2,2′-Bis[(4-morpholinophenyl)methylene]carbonimidic Dihydrazide Hydrochloride]
pIC50 [1]: 6.88 | pIC50 ([2]; DD2, 72 h, read-out: IC50 Dd2): 6.48 | pIC50 [3]: 6.53 | pIC50 [4]: 6.94

Compound: Cl.N#Cc1cc(/C=N/NC(=N)N/N=C/c2ccc(F)c(C#N)c2)ccc1F [Compound 1, 2,2′-Bis[(3-cyano-4-fluorophenyl)methylene]carbonimidic Dihydrazide Hydrochloride]
pIC50 [1]: 8.40 | pIC50 ([2]; DD2, 72 h, read-out: IC50 Dd2): 7.92 | pIC50 [3]: 7.80 | pIC50 [4]: 7.85 | P. yoelii ED90 (Plasmodium yoelii; [6]): 0.28 mg/kg/day | CLint scaled at 1 μM [5]: 1.76 L/h/kg | half-life at 1 μM [5]: > 2.5 h

Compound: N=C(N/N=C/c1ccccc1)N/N=C/c1ccccc1F [Compound 38, 2-(Phenylmethylene)-2′-[(2-Fluorophenyl)methylene]carbonimidic Dihydrazide Hydrochloride]
pIC50 [1]: 5.99 | pIC50 ([2]; DD2, 72 h, read-out: IC50 Dd2): 5.66 | pIC50 [3]: < 5.30 | pIC50 [4]: 6.08

Compound: N=C(N/N=C/c1ccc(OC(F)F)cc1)N/N=C/c1ccc(OC(F)F)cc1 [Compound 18, 2,2′-Bis[(4-difluoromethoxyphenyl)methylene]carbonimidic Dihydrazide Hydrochloride]
pIC50 [1]: 7.15 | pIC50 ([2]; DD2, 72 h, read-out: IC50 Dd2): 6.72 | pIC50 [3]: 6.71 | pIC50 [4]: 7.06

Compound: N#Cc1ccccc1/C=N/NC(=N)N/N=C/c1ccccc1C#N [Compound 20, 2,2′-Bis[(2-cyanophenyl)methylene]carbonimidic Dihydrazide Hydrochloride]
pIC50 [1]: 5.99 | pIC50 ([2]; DD2, 72 h, read-out: IC50 Dd2): 5.68 | pIC50 [3]: 5.70 | pIC50 [4]: 6.01

Compound: N=C(N/N=C/c1cccc(F)c1)N/N=C/c1cccc(F)c1 [Compound 3, 2,2′-Bis[(3-fluorophenyl)methylene]carbonimidic Dihydrazide Hydrochloride]
pIC50 [1]: 6.12 | pIC50 ([2]; DD2, 72 h, read-out: IC50 Dd2): < 5.30 | pIC50 [3]: < 5.30 | pIC50 [4]: 6.37

Compound: N=C(N/N=C/c1cccc(Br)c1)N/N=C/c1cccc(Br)c1 [Compound 8, 2,2′-Bis[(3-bromophenyl)methylene]carbonimidic Dihydrazide Hydrochloride]
pIC50 [1]: 6.24 | pIC50 ([2]; DD2, 72 h, read-out: IC50 Dd2): 5.82 | pIC50 [3]: 5.74 | pIC50 [4]: 6.30

Compound: Cl.N=C(N/N=C/c1ccc(OC(F)(F)F)cc1)N/N=C/c1ccc(OC(F)(F)F)cc1 [Compound 16, 2,2′-Bis[(4-trifluoromethoxyphenyl)methylene]carbonimidic Dihydrazide Hydrochloride]
pIC50 [1]: 7.41 | pIC50 ([2]; DD2, 48 h, read-out: IC50 Dd2, 48 h): 6.39 | pIC50 ([2]; DD2, 72 h, read-out: IC50 Dd2): 7.08 | pIC50 ([2]; DD2, 72 h, read-out: IC50 Dd2, 72 h): 6.71 | pIC50 ([2]; DD2, 96 h, read-out: IC50 Dd2, 96 h): 6.72 | pIC50 [3]: 6.94 | pIC50 [4]: 7.28 | P. yoelii ED50 (Plasmodium yoelii; [6]): 1.2 mg/kg/day | P. yoelii ED90 (Plasmodium yoelii; [6]): 3.7 mg/kg/day | P. yoelii NRD (nonrecrudescence dose, cure dose) (Plasmodium yoelii; oral gavage up to 25 mg/kg/day, no parasites at day 30): 12.5 mg/kg/day | CLint scaled at 1 μM [5]: 1.9 L/h/kg | half-life at 1 μM [5]: > 2.5 h

Compound: N=C(N/N=C/c1cccc(OC(F)(F)F)c1)N/N=C/c1cccc(OC(F)(F)F)c1 [Compound 15, 2,2′-Bis[(3-trifluoromethoxyphenyl)methylene]carbonimidic Dihydrazide Hydrochloride]
pIC50 [1]: 6.17 | pIC50 ([2]; DD2, 72 h, read-out: IC50 Dd2): 5.80 | pIC50 [3]: 5.52 | pIC50 [4]: 6.16

Compound: COc1ccc(/C=N/NC(=N)N/N=C/c2ccc(OC)cc2)cc1 [Compound 11, 2,2′-Bis[(4-methoxyphenyl)methylene]carbonimidic Dihydrazide Hydrochloride]
pIC50 [1]: 6.58 | pIC50 ([2]; DD2, 72 h, read-out: IC50 Dd2): 5.80 | pIC50 [3]: < 5.30 | pIC50 [4]: 6.54

Compound: N=C(N/N=C/c1ccccc1Cl)N/N=C/c1ccccc1Cl [Compound 5, 2,2′-Bis[(2-chlorophenyl)methylene]carbonimidic Dihydrazide Hydrochloride]
pIC50 [1]: 6.48 | pIC50 ([2]; DD2, 72 h, read-out: IC50 Dd2): 6.02 | pIC50 [3]: 5.91 | pIC50 [4]: 6.46

Compound: N=C(N/N=C/c1ccccc1F)N/N=C/c1ccccc1F [Compound 2, 2,2′-Bis[(2-fluorophenyl)methylene]carbonimidic Dihydrazide Hydrochloride]
pIC50 [1]: 5.54 | pIC50 ([2]; DD2, 72 h, read-out: IC50 Dd2): 5.34 | pIC50 [3]: < 5.30 | pIC50 [4]: 5.72
